Only some compounds are listed: those with a hit (about 3.5% of all), similar ones and a draw of the others.
Yeast growth inh – chemicals that inhibit yeast BB579 growth in restrictive medium (lifespan-shortening candidates); inhibition, % at 10 µM; 140,000 compounds, 0.51% hits; S. cerevisiae BB579 growth, OD615, 48 h;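 active = inhibition above a set limit, 3 SD over the mean compound inhibition, cut at about 44% in these data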
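Test system: DeaD yeast strain BB579 / Buffer or medium: restrictive glucose-based CSMM-D medium / Doses: single 10 µM dose / Schedule: 4 h cell preincubation, 48 h compound exposure, 30 °C humidified / Technique: culture absorbance at 615 nm / Controls: amphotericin B positive control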
Yeast lifespan up – extends the lifespan of yeast | S. cerevisiae growth with nicotinamide, OD615; deaD strain in restrictive glucose medium | inhibition of the nicotinamide effect, % at 10 µM | 130,000 compounds, 0.68% hits;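 active = inhibition above a set limit, placed 3 SD over the median of all compounds, cut at about 26% in these data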;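 note: 0% = nicotinamide-treated wells and 100% = cells grown without nicotinamide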
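Measured by: optical density (absorbance) at 615 nm; System: modified budding yeast, DeaD strain; Medium: restrictive CSMM-D dextrose medium; Timing: 4 h preincubation then 48 h treatment at 30 °C.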
Efa HMGR inh – E. faecalis class II HMG-CoA reductase inhibition | purified E. faecalis HMGR, NADPH absorbance 340 nm kinetic | inhibition, % at 10 µM | 190,000 compounds, 0.41% hits;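 active = inhibition above a set limit, the median over all tested compounds plus 3 SD, cut at about 9.5% in these data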;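 note: enzyme runs in reverse so mevalonate oxidation gives rising NADPH absorbance; 0% = complete reaction with DMSO and 100% = background rate lacking mevalonate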
RAM inhibit – inhibitors of the yeast RAM network; inhibition, % at 50 µM; 190,000 compounds, 1.8% hits; AID 868; S. cerevisiae dse1pr::URA3 reporter, 5-FOA growth OD615, 2 d; analog-sensitive cbk1-as2 kinase mutant strain;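 active = inhibition above a set limit, 3 SD over mean compound inhibition, cut at about 8.4% in these data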;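 note: 0% = DMSO-only wells with no growth and 100% = 10 µM 1-NA-PP1 full growth; inhibition rescues growth on 5-FOA so higher OD means more RAM inhibition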
bCat nuc transl – alters nuclear translocation of beta-catenin in HeLa cells; immunofluorescence imaging; nuclear translocation activity, % at 5 µM; 190,000 compounds, 0.3% hits;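 active = nuclear translocation activity above 50% at 5 µM, with a well cell count of 50 or more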;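 note: per-cell ratio of nuclear to cytoplasmic median beta-catenin stain intensity; plate controls were DMSO negative control for no effect and GSK-3 inhibitor IX positive control for full effect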
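Technique: fluorescence imaging of beta-catenin antibody stain plus DAPI / Material: human HeLa cell line / Incubation: compound treatment 24 h, 37°C, 5% CO2 / Read-out basis: % activation of per-cell nuclear versus cytoplasmic median beta-catenin signal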
MT stabilize HCS – microtubule stabilizers in HeLa cells. HeLa tubulin immunostaining HCS, 24 h; share of cells brighter than vehicle mean+2SD. % tubulin-high responders, % at 10 µM. 200,000 compounds, 0.83% hits;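 active = plate Z-score above 3 for both tubulin-high and condensed-nucleus cell shares, with cell loss under 80%, at 10 µM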;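 note: anti alpha tubulin signal scored within the nucleus-defined area of each cell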
Numbers without * were called inactive; · = not tested or not shown.

SMILES | Yeast growth inh | Yeast lifespan up | Efa HMGR inh | RAM inhibit | bCat nuc transl | MT stabilize HCS
CCCC(=O)Nc1nc2ccc(NC(=O)c3ccccc3F)cc2s1 | · | · | -4.6 | 1.9 | 6.4 | 34.1*
O=c1cc(O)c2c(=O)n(-c3ccccc3)c3ccccc3c2o1 | -2.8 | 24.0 | -1.2 | 4.4 | -0.9 | 2.7
Cc1ccc(-c2cc(C(F)F)n3ncc(C(=O)N4CCCc5ccccc54)c3n2)cc1 | -37.8 | · | -0.9 | 4.9 | 0.0 | 2.8
COCCCn1c(=S)[nH]c2sc3c(c2c1=O)CCCS3 | · | · | -3.2 | 2.2 | -0.3 | 3.5
O=c1[nH]c(=O)n(Cc2ccccc2)c2c1C(C(F)(F)F)(C(F)(F)F)N=C(c1ccco1)N2 | 17.9 | -5.7 | -5.6 | 2.3 | -1.3 | 2.3
C=C(CCC(=O)c1ccccc1)C(=O)c1ccccc1 | -29.0 | 30.6* | -0.4 | -1.9 | 0.6 | 6.1
Nc1ccc2c(c1)OC1(CCCC1)O2 | · | · | -1.9 | 1.2 | -1.7 | 5.0
Cc1ccc(Nc2nc(-c3c(C)nc4ncccn34)cs2)cc1 | -22.2 | -6.2 | 0.2 | 1.3 | · | 16.8*
Cc1cc(NC(=O)c2c(C)noc2C)no1 | · | · | · | · | -2.1 | ·
O=C(NS(=O)(=O)Oc1ccc(F)c(Cl)c1)OC[C@@H]1CCCN2CCCCC12 (stereo partly drawn) | · | · | -2.6 | 5.1 | 0.1 | 5.8
Cc1cc(NC(=O)C2CCCN2C(=O)Nc2cccc(Cl)c2)ccc1-n1cnnn1 (stereo not drawn) | · | · | -3.2 | 4.5 | 0.0 | 3.6
COCCNC(=O)C(c1ccccc1C)N(C(=O)Cn1nnc2ccccc21)c1cccnc1 (stereo not drawn) | -17.1 | · | 15.0* | 0.0 | -1.7 | 5.7
COc1cccc(C2CC(c3cccs3)=NN2C(=O)CSc2nc3c(cnn3-c3ccc(F)cc3)c(=O)[nH]2)c1OC (stereo not drawn) | -28.9 | 5.9 | -7.8 | 10.7* | -1.5 | 5.1
COC(=O)/C(=C1/Oc2cc3c(cc2S1)OCO3)C(F)(F)F | -58.0 | 37.1* | -0.9 | 2.7 | · | 4.4
CC(C)OC(=O)CSc1nc2c(c(C3CC=CCC3)c1C#N)CCC2 (stereo not drawn) | -22.7 | -7.9 | 5.8 | 10.7* | · | 0.9
Cc1ccc(-c2cc(C(=O)Nc3cc(C)on3)c3ccccc3n2)cc1 | 5.3 | 1.1 | 1.1 | 3.4 | -1.3 | 1.9
Cc1ccn(CCC(=O)N2CCCC(CCC(=O)N3CCN(c4ccccn4)CC3)C2)n1 (stereo not drawn) | · | · | -5.6 | -1.1 | -1.3 | 4.8
COc1ccc(S(=O)(=O)NN(C)c2nc(C(F)(F)F)nc3ccccc23)cc1 | · | · | -3.2 | 0.1 | -1.8 | 24.9*
CCCCCn1c(=O)c(C(=O)OCC)c(O)c2ccccc21 | 9.8 | 21.7 | -4.5 | 9.0* | -0.8 | 5.1
Cc1ccccc1C(=O)c1cccn1CC(=O)NC(C)c1ccc2c(c1)OCCO2 (stereo not drawn) | · | · | 12.4* | 3.2 | 0.0 | 2.3
Cc1ccc(N2CCN(C(=O)NC3CCCCC3)CC2C)cc1 (stereo not drawn) | · | · | · | · | 0.0 | ·
c1ccc(CNc2ncnc3c2cnn3-c2ccccc2)cc1 | -23.7 | -12.7 | -3.5 | 1.3 | 11.5 | 53.6*
C=CCN(C(=O)CNC(=O)c1ccco1)C(C(=O)NC1CCCCC1)c1ccccc1 (stereo not drawn) | -22.4 | -18.6 | -4.5 | 9.2* | -4.1 | 5.3
COc1ccc(-n2nnnc2SCC(=O)c2cc3ccccc3o2)cc1 | -42.3 | -16.5 | 0.6 | 8.5* | -5.5 | 2.2
Cc1cc(C)nc(SCc2cc(=O)c(OC(=O)c3cc([N+](=O)[O-])ccc3Cl)co2)n1 | -38.7 | 19.2 | -5.0 | 3.0 | -2.5 | 5.4
SMILES | Yeast growth inh | Yeast lifespan up | Efa HMGR inh | RAM inhibit | bCat nuc transl | MT stabilize HCS
COc1ccc(-c2noc(CSc3nnc(-c4ccncc4)n3-c3ccc(F)cc3)n2)cc1OC | -50.1 | 147.5* | -1.3 | 0.1 | 0.1 | 2.9
COC(=O)c1cn(CC(=O)N2CCCCCC2)c2ccccc12 | -27.9 | -26.5 | 0.1 | 0.0 | 0.4 | 3.0
COC(=O)c1ccc(C(=O)OC)c(NC(=O)N2c3ccccc3Sc3ccccc32)c1 | -34.6 | -3.2 | 0.6 | 4.9 | -0.7 | 11.6
CC(C)Cc1nc(N2CCN(C(=O)c3ccco3)CC2)c(C#N)c2c1CCC2 | -24.9 | -18.7 | -0.5 | 9.2* | 0.4 | 2.9
COc1ccc(-n2c(COc3ccc(C)cc3)nnc2SCc2ccc(C#N)cc2)cc1 | -70.6 | 0.2 | 0.0 | 9.6* | 1.6 | 2.9
Cc1nnc(SC(C)C(=O)Nc2ccc(S(=O)(=O)N3CCCCCC3)cc2)s1 (stereo not drawn) | -50.5 | -20.9 | -4.0 | 9.2* | -2.9 | 4.0
Cc1ccc2c(c1)C1C=CCC1C(C(=O)O)N2 (stereo not drawn) | -26.4 | 8.1 | 3.1 | 8.7* | 15.4 | 4.5
CCOC(=O)COc1cc(-n2c(=S)[nH]c3cc(OC)c(OC)cc3c2=O)c(Cl)cc1Cl | · | · | -3.6 | 5.8 | -1.5 | 9.2*
COc1ccc(CNC(=O)c2cc(-c3ccccc3OC)on2)cc1 | -34.6 | -16.5 | 0.7 | 8.6* | -2.8 | 2.3
CCC1CCCCN1S(=O)(=O)c1ccc(NC(=O)CSc2ncccc2C(=O)O)cc1 (stereo not drawn) | -24.8 | -5.1 | -4.8 | 3.9 | -2.7 | 2.3
COCCCn1nnnc1SCC(=O)N1c2ccccc2CC1C (stereo not drawn) | · | · | -5.2 | 1.2 | 3.6 | 0.8
COc1ccc(C(=O)NNC(=O)CCn2nnc(-c3ccc(C)cc3)n2)cc1OC | · | · | 0.4 | 9.2* | 6.1 | 2.2
Cn1cc([N+](=O)[O-])c(C(=O)Nc2ccc(-c3nc4ccccc4[nH]3)cc2)n1 | -22.4 | 2.7 | 12.1* | 3.7 | · | 3.8
COc1ccc(C)cc1NC(=O)C(OC(=O)CNC(=O)c1ccc(Oc2ccccc2)cc1)c1ccccc1 (stereo not drawn) | -16.3 | -1.0 | -1.1 | 6.4 | 0.2 | 1.9
Cc1ccc(NC(=O)N2CCCC2C(=O)Nc2ccc(-n3cnnn3)c(C)c2)cc1 (stereo not drawn) | -35.9 | · | 9.7* | 0.3 | 0.7 | 3.1
COc1c(Br)cc([N+](=O)[O-])c(OC)c1C(=O)NC(=O)Nc1nc(C)cc(C)n1 | · | · | · | · | -1.1 | ·
COc1cc(C(=O)OCn2nnc3ccccc3c2=O)cc(OC)c1OC | -25.4 | -13.3 | 3.2 | 0.8 | 82.8* | 5.6
CCOc1ccc(NC(=O)c2cc3c(C)nc4ccccc4c3o2)cc1 | -5.5 | -15.4 | -5.0 | 2.5 | 126.0* | 17.0*
O=C1CC(c2ccccc2)CC(O)=C1C=NCCN1CCNCC1 (stereo not drawn) | -18.4 | 34.6* | -2.9 | -0.1 | 0.0 | 6.1
COc1ccc(OC)c2c1C(=O)c1ccccc1C2=O | 22.6 | -2.7 | -2.4 | 0.7 | 1.0 | 2.5
O=C(/C=C/c1cccs1)c1ccc(NC(=O)c2ccccc2F)cc1 | -2.7 | -3.2 | 17.7* | 5.2 | 0.5 | 4.2
CO/N=C/c1ccc(Sc2ccccc2)c([N+](=O)[O-])c1 | -28.1 | -10.2 | -6.9 | 1.3 | -0.4 | 0.9
OCCC1CN(Cc2cccn2-c2cccnc2)CCN1C1CCCC1 (stereo not drawn) | · | · | · | · | 2.5 | ·
CCS(=O)(=O)CCn1c([N+](=O)[O-])cnc1C | -30.5 | 7.0 | 13.6* | 1.5 | · | 3.2
N#CC1=C(N)Oc2cc(N)ccc2C1c1ccc(F)cc1 (stereo not drawn) | -11.8 | -11.8 | 0.5 | -0.8 | 1.2 | 29.8
O=C1OC2(CCCCC2)OC(=O)C1=CNc1nccs1 | -16.2 | 25.1 | 1.6 | 2.1 | -3.1 | 5.0
O=C(CSCc1ccc(Cl)cc1)Nc1ccccc1O | · | · | -1.2 | 0.0 | -1.9 | 3.7
Cc1cc(C)c(C)c(S(=O)(=O)NC2CCN(Cc3ccccc3)CC2)c1C | · | · | -0.3 | -1.1 | -2.0 | 5.0
